According to ChEMBL document CHEMBL1124925, “Anticandidal properties of N3-(4-methoxyfumaroyl)-L-2,3-diaminopropanoic acid oligopeptides” (1990):
In brackets after ≈: the same amount, converted by molar mass. Non-standard residues stand in square brackets, D forms with d. Residues, ends and D or L forms follow the SMILES beside them. *: point of attachment. Fumaryl(OMe) = COC(=O)/C=C/C(=O)*; Dap = NC[C@H](N)C(=O)O

Assays:
[1] = tested on: Candida albicans; experiment: Tested for its intracellular cleavage rate in Candida albicans ATCC 26278.; format: functional
Procedure, shortened: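 Cell-free extract came from cells grown overnight on Sabouraud medium at 30 °C with vigorous shaking. Cells were washed and extracted in 0.05 M phosphate buffer, pH 6.5; protein was measured by Lowry (Layne modification). Peptides at 200 μM in 0.005 M phosphate buffer were incubated with extract at 30 °C for 30 min. Samples were taken every 10 min and released amino acid was measured by Cd-ninhydrin.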

[2] = tested on: Candida albicans; experiment: In vitro antifungal activity against Candida albicans ATCC 26278.; format: functional
Procedure, shortened: (§1)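 MIC by serial dilution in liquid YNB medium containing sodium glutamate, inoculated at 10^4 cells/mL; growth read turbidimetrically at 660 nm after 24 h at 30 °C. Strains were 16 fresh clinical isolates collected at the Medical Academy of Gdansk plus standard strain ATCC 26278.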

[3] = tested on: Candida albicans; experiment: In vitro antifungal activity against 16 clinical strains of Candida albicans.; format: functional; procedure, shortened: as §1
[4] = tested on: Saccharomyces cerevisiae; experiment: In vitro antifungal activity against Saccharomyces cerevisiae ATCC 9763.; format: functional
[5] = tested on: Candida epidermidis; experiment: In vitro antifungal activity against Candida epidermidis OBS 6023.
[6] = tested on: Candida albicans; experiment: Tested for its rate of transport in Candida albicans ATCC 26278.; format: functional
[7] = tested on: Saccharomyces cerevisiae; experiment: Tested in vitro for antifungal activity against Saccharomyces cerevisiae ATCC 9763.; format: functional
[8] = tested on: Saccharomyces cerevisiae; experiment: In vitro for antifungal activity against Saccharomyces cerevisiae ATCC 9763.; format: functional
[9] = tested on: Candida epidermidis; experiment: In vitro antifungal activity against Candida epidermidis OBS 6023.; remark: listed apart in the source

MIC [2]	MIC [3]	MIC [4]	MIC [5]	MIC [7]	MIC [8]	MIC [9]	Compound	Cleavage rate [1]	Transport rate [6]
0.3 µg/mL (≈ 0.627 µM)	0.15 µg/mL (≈ 0.313 µM)	50 µg/mL (≈ 104 µM)	110 µg/mL (≈ 230 µM)				COC(=O)/C=C/C(=O)NC[C@H](NC(=O)[C@@H](N)CCSC)C(=O)N[C@@H](CCSC)C(=O)O	4.8 nM/min/mg	
							COC(=O)/C=C/C(=O)NC[C@H](NC(=O)[C@H](N)CCSC)C(=O)N[C@H](CCSC)C(=O)O		2 nM/min/mg
0.25 µg/mL (≈ 0.522 µM)	0.1 µg/mL (≈ 0.209 µM)		125 µg/mL (≈ 261 µM)	37.5 µg/mL (≈ 78.4 µM)			COC(=O)/C=C/C(=O)NC[C@H](NC(=O)[C@H](CCSC)NC(=O)[C@@H](N)CCSC)C(=O)O	4.9 nM/min/mg	
0.025 µg/mL (≈ 0.0564 µM)	0.01 µg/mL (≈ 0.0225 µM)		125 µg/mL (≈ 282 µM)				CCC[C@H](NC(=O)[C@@H](N)CCCCN)C(=O)N[C@@H](CNC(=O)/C=C/C(=O)OC)C(=O)O	51 nM/min/mg	
0.05 µg/mL (≈ 0.121 µM)	0.01 µg/mL (≈ 0.0241 µM)		125 µg/mL (≈ 302 µM)		50 µg/mL (≈ 121 µM)		CCC[C@H](NC(=O)[C@H](CNC(=O)/C=C/C(=O)OC)NC(=O)[C@@H](N)CCC)C(=O)O	8.9 nM/min/mg	2.9 nM/min/mg
0.25 µg/mL (≈ 0.597 µM)	0.1 µg/mL (≈ 0.239 µM)	15 µg/mL (≈ 35.8 µM)	50 µg/mL (≈ 119 µM)				COC(=O)/C=C/C(=O)NC[C@H](N)C(=O)N[C@@H](CCSC)C(=O)N[C@@H](C)C(=O)O	4.9 nM/min/mg	
							COC(=O)/C=C/C(=O)NC[C@H](NC(=O)[C@@H](CCSC)NC(=O)[C@@H](CCSC)NC(=O)[C@@H](N)CNC(=O)/C=C/C(=O)OC)C(=O)O		1.2 nM/min/mg
0.25 µg/mL (≈ 0.369 µM)	0.25 µg/mL (≈ 0.369 µM)	75 µg/mL (≈ 111 µM)	75 µg/mL (≈ 111 µM)				COC(=O)/C=C/C(=O)NC[C@H](NC(=O)[C@H](CCSC)NC(=O)[C@H](CCSC)NC(=O)[C@@H](N)CNC(=O)/C=C/C(=O)OC)C(=O)O	5.8 nM/min/mg	
0.125 µg/mL (≈ 0.28 µM)	0.05 µg/mL (≈ 0.112 µM)	7.5 µg/mL (≈ 16.8 µM)	130 µg/mL (≈ 291 µM)				CCC[C@H](NC(=O)[C@@H](N)CCSC)C(=O)N[C@@H](CNC(=O)/C=C/C(=O)OC)C(=O)O	17.3 nM/min/mg	
0.75 µg/mL (≈ 1.79 µM)	0.25 µg/mL (≈ 0.597 µM)	7.5 µg/mL (≈ 17.9 µM)	125 µg/mL (≈ 299 µM)				COC(=O)/C=C/C(=O)NC[C@H](NC(=O)[C@H](C)NC(=O)[C@@H](N)CCSC)C(=O)O	15.2 nM/min/mg	
0.75 µg/mL (≈ 2.09 µM)	0.25 µg/mL (≈ 0.698 µM)	37.5 µg/mL (≈ 105 µM)	80 µg/mL (≈ 223 µM)				COC(=O)/C=C/C(=O)NC[C@H](NC(=O)[C@H](C)N)C(=O)N[C@@H](C)C(=O)O	5.4 nM/min/mg	0.9 nM/min/mg
0.75 µg/mL (≈ 1.37 µM)	0.25 µg/mL (≈ 0.458 µM)	150 µg/mL (≈ 275 µM)	125 µg/mL (≈ 229 µM)				COC(=O)/C=C/C(=O)NC[C@H](NC(=O)[C@H](CNC(=O)/C=C/C(=O)OC)NC(=O)[C@@H](N)CCSC)C(=O)O	10 nM/min/mg	
0.75 µg/mL (≈ 1.37 µM)	0.25 µg/mL (≈ 0.458 µM)	150 µg/mL (≈ 275 µM)	75 µg/mL (≈ 137 µM)				COC(=O)/C=C/C(=O)NCC(N)C(=O)N[C@@H](CCSC)C(=O)N[C@@H](CNC(=O)/C=C/C(=O)OC)C(=O)O (some centres undefined)	3 nM/min/mg	1.4 nM/min/mg
0.5 µg/mL (≈ 0.675 µM)	0.25 µg/mL (≈ 0.337 µM)	37.5 µg/mL (≈ 50.6 µM)				75 µg/mL (≈ 101 µM)	COC(=O)/C=C/C(=O)NC[C@H](NC(=O)[C@H](CCSC)NC(=O)[C@H](CCSC)NC(=O)[C@H](CCSC)NC(=O)[C@@H](N)CCSC)C(=O)O (H-MMMM[Dap](Fumaryl(OMe))-OH)	18.6 nM/min/mg	
0.75 µg/mL (≈ 1.23 µM)	0.25 µg/mL (≈ 0.41 µM)	100 µg/mL (≈ 164 µM)	75 µg/mL (≈ 123 µM)				COC(=O)/C=C/C(=O)NC[C@H](NC(=O)[C@H](CCSC)NC(=O)[C@H](CCSC)NC(=O)[C@@H](N)CCSC)C(=O)O (H-MMM[Dap](Fumaryl(OMe))-OH)	23.7 nM/min/mg	
